From ChEMBL document CHEMBL4007382 (Eur J Med Chem, 2017) come the findings set out here.

For orientation: IC50 means the concentration that inhibits the measured activity by half. High values mean weaker potency, low ones greater potency.

The target of data set [1] is T1, Cholinesterase (Homo sapiens, UniProt P06276). Put plainly: Inhibition of human plasma BuChE using S-butyrylthiocholine iodide as substrate preincubated for 60 mins followed by substrate addition measured after 5 mins by Ellman's method. The procedure, abridged: (§1)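 Source was plasma from heparinised blood of one healthy donor, centrifuged at 1000 × g for 20 min at 25°C, stored at -80°C and diluted 150X. Ellman assay at pH 8 and 37°C with 60 min preincubation and seven inhibitor concentrations in water, 5×10^-8 to 5×10^-10 M. Triplicates.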
T1 sequence (P06276 whole entry): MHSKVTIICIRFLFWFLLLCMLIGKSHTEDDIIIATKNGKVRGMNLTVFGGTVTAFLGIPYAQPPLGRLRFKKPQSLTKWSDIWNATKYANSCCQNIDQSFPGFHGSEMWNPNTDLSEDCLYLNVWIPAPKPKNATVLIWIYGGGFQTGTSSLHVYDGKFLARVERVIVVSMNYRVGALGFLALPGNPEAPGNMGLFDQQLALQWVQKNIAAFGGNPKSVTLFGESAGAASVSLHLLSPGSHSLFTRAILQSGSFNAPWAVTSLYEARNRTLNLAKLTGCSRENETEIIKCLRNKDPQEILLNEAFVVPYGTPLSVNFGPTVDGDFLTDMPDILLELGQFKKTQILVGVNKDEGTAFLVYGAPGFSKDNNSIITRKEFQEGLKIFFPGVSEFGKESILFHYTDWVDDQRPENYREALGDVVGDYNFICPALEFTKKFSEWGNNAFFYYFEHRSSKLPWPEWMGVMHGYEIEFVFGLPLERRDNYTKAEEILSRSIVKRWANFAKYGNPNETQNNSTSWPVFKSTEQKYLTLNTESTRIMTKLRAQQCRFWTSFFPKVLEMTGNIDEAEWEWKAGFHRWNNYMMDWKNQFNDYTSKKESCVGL
In general terms: In Ellman's method for cholinesterases, released thiocholine reacts with DTNB.

The test system of data set [2] is Mus musculus. Description: Cardiotoxicity in Kunming mouse assessed as change in heart rate at 20 mg/kg, ip measured after 21 mins by electrocardiogram (reference value: -40.23 +/- 16.21). Type of data set: toxicity, organism-based. The note with it: in vivo, 0.35 h.
For data set [3], the system named is Mus musculus. Description: Cardiotoxicity in Kunming mouse assessed as change in heart rate at 20 mg/kg, ip measured after 26 mins by electrocardiogram (reference value: -46.48 +/- 17.52). It counts as toxicity, organism-based. The note with it: in vivo.
Data set [4] has as its system Mus musculus. Description: Cardiotoxicity in Kunming mouse assessed as change in heart rate at 20 mg/kg, ip measured after 16 mins by electrocardiogram (reference value: -38.67 +/- 10.18). It counts as toxicity, organism-based. Conditions: in vivo.
For data set [5], the system named is Mus musculus. Description: Cardiotoxicity in Kunming mouse assessed as change in heart rate at 20 mg/kg, ip measured after 5 mins by electrocardiogram (reference value: -14.06 +/- 24.25). Type of data set: toxicity, organism-based. Conditions: in vivo.
In data set [6] the target is Cholinesterase (Equus caballus, UniProt P81908). Put plainly: Inhibition of equine serum BuChE using S-butyrylthiocholine iodide as substrate preincubated for 60 mins followed by substrate addition measured after 5 mins by Ellman's method. The procedure, abridged:
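Equine serum BChE (0.1 U/mL) in 100 mM sodium phosphate, pH 8, was preincubated at 37°C for 60 min with seven inhibitor concentrations (top 1×10^-5 M; stocks in acetonitrile:water 1:9). Added mix contained BTCh 2.5 mM and DTNB 3.4 mM. A412 was read for 5 min at 37°C, with enzyme-free blank subtracted. Triplicates.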

Data set [7] deals with Mus musculus. Put plainly: Cardiotoxicity in Kunming mouse assessed as change in heart rate at 20 mg/kg, ip measured after 33 mins by electrocardiogram (reference value: -39.12 +/- 24.73). Conditions: in vivo, 0.55 h. It counts as toxicity, organism-based.
The test system of data set [8] is Mus musculus. Description: Cardiotoxicity in Kunming mouse assessed as change in heart rate at 20 mg/kg, ip measured after 27 mins by electrocardiogram (reference value: -44.4 +/- 23.19). The note with it: in vivo, 0.45 h. It counts as toxicity, organism-based.
The subject of data set [9] is Mus musculus. Put plainly: Cardiotoxicity in Kunming mouse assessed as change in heart rate at 20 mg/kg, ip measured after 3 mins by electrocardiogram (reference value: -14.4 +/- 19.94). Type of data set: toxicity, organism-based. Conditions: in vivo, 0.05 h.
In data set [10] the test system is Mus musculus. Description: Cardiotoxicity in Kunming mouse assessed as change in heart rate at 20 mg/kg, ip measured after 24 mins by electrocardiogram (reference value: -44.48 +/- 12.38). Type of data set: toxicity, organism-based. The note with it: in vivo, 0.4 h.
The subject of data set [11] is Mus musculus. Put plainly: Cardiotoxicity in Kunming mouse assessed as change in heart rate at 20 mg/kg, ip measured after 18 mins by electrocardiogram (reference value: -37.61 +/- 15). Type of data set: toxicity, organism-based. The note with it: in vivo, 0.3 h.
Data set [12] has as its system Mus musculus. Put plainly: Cardiotoxicity in Kunming mouse assessed as change in heart rate at 20 mg/kg, ip measured after 14 mins by electrocardiogram (reference value: -38.12 +/- 19.53). Type of data set: toxicity, organism-based. Conditions: in vivo.
For the next data set, the target named is Acetylcholinesterase (Homo sapiens, UniProt P22303). Description: Inhibition of human blood AChE using acetylthiocholine as substrate.
Sequence of Acetylcholinesterase (P22303 whole entry): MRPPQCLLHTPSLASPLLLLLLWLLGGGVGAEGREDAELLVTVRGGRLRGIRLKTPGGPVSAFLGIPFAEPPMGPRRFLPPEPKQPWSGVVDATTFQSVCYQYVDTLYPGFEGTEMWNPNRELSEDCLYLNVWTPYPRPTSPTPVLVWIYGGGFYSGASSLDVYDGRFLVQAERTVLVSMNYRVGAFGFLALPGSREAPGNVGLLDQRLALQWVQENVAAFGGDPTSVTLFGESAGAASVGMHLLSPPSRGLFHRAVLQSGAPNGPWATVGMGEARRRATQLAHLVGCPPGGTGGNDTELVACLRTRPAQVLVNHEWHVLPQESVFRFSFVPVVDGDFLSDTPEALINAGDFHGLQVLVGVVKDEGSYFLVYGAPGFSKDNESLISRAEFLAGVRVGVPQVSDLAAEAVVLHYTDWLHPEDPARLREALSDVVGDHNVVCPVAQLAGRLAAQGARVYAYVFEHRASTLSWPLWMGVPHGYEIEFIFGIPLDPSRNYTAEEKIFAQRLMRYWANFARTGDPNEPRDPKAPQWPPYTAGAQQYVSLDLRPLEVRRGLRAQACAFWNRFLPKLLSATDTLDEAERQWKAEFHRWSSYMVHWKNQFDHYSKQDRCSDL
Data set [13] concerns the target T1, Cholinesterase. Put plainly: Inhibition of human blood BuChE using butyrylthiocholine as substrate. In outline: as §1
Data set [14] deals with Mus musculus. Description: Cardiotoxicity in Kunming mouse assessed as change in heart rate at 20 mg/kg, ip measured after 32 mins by electrocardiogram (reference value: -43.48 +/- 20.81). Type of data set: toxicity, organism-based. The note with it: in vivo.

Sequence of Cholinesterase (Equus caballus, UniProt P81908) (P81908 whole entry): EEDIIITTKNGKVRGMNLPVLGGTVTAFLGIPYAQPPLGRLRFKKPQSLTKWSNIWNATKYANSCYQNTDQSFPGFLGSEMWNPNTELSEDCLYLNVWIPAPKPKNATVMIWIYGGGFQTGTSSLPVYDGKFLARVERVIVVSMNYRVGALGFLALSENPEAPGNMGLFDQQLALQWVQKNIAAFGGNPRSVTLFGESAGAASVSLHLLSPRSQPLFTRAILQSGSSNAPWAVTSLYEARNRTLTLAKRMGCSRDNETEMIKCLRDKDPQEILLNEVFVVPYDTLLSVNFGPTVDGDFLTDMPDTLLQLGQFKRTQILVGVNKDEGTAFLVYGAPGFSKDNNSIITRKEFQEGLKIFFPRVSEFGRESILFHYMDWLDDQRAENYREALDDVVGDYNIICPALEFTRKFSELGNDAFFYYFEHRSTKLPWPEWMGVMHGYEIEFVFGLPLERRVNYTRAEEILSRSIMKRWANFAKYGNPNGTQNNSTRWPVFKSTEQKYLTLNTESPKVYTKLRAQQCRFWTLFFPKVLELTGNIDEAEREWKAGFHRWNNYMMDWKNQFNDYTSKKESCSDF

`CN(C)C(=O)Oc1cc(OC(=O)N(C)C)cc(C(O)CNC(C)(C)C)c1` (stereo unspecified) [BAMBUTEROL]: the IC50 against Cholinesterase [1] came to 4.29 nM; against Cholinesterase [6], 119 nM; against Acetylcholinesterase it was 30000 nM; against Cholinesterase [13], 3 nM. Also, the Activity with Mus musculus [2] was 32.75 bpm; with Mus musculus [3] it was 11.92 bpm; in the data set on Mus musculus [4], 57.32 bpm; with Mus musculus [5], 17.67 bpm; in the data set with Mus musculus [7] it was 4.05 bpm; with Mus musculus [8] it was -1.54 bpm. In addition, the Activity is on record as 2.1 bpm in the data set on Mus musculus [9]; 29.39 bpm in the data set on Mus musculus [10]; 32.35 bpm in the data set with Mus musculus [11]; 39.93 bpm in the data set on Mus musculus [12]; -2.09 bpm in the data set on Mus musculus [14].
On to `CCN(C)C(=O)Oc1cc(OC(=O)N(C)CC)cc(C(O)CNC(C)(C)CC)c1.Cl` (stereo unspecified), for which the half-inhibitory concentration (IC50) turned out to be 7.12 nM at Cholinesterase [1] and 116 nM against Cholinesterase [6]. Besides, the Activity with Mus musculus [2] was 0.05 bpm; in the data set on Mus musculus [3] it was -0.88 bpm; with Mus musculus [4], 3.92 bpm; with Mus musculus [5], 0.25 bpm; with Mus musculus [7], -2.93 bpm; with Mus musculus [8], -4.43 bpm. Besides, the Activity with Mus musculus [9] is 0.93 bpm; in the data set on Mus musculus [10], 3.13 bpm; in the data set on Mus musculus [11], 5.47 bpm; in the data set with Mus musculus [12], -4.15 bpm; in the data set on Mus musculus [14], -1.37 bpm.
On to `CCC(C)(C)NCC(O)c1cc(OC(=O)N(C)C)cc(OC(=O)N(C)C)c1.Cl` (stereo unspecified), for which the IC50 on Cholinesterase [1] was 7.28 nM; on Cholinesterase [6], 126 nM. The Activity in the data set on Mus musculus [2] is listed as -41.83 bpm; in the data set with Mus musculus [3], -42.44 bpm; in the data set with Mus musculus [4], -42.02 bpm; with Mus musculus [5] it was -28.9 bpm; with Mus musculus [7] it was -39.88 bpm; with Mus musculus [8], -32.47 bpm. For the same compound, the Activity was -22.65 bpm with Mus musculus [9]; -42.92 bpm in the data set with Mus musculus [10]; -38.45 bpm in the data set on Mus musculus [11]; -51.28 bpm in the data set on Mus musculus [12]; -36.77 bpm in the data set on Mus musculus [14].
